p-CIP stab down = lowers stability of the mouse p/CIP coactivator protein. Q05BA5. decrease of EGFP signal, % at 10 µM. AID 1984. F442A p/CIP-EGFP cells, EGFP fluorescence, 16 h. 290,000 tested, 0.01% active;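 active means EGFP signal decrease of at least 30% at 10 µM or well 3 SD below plate mean, unless failing retest; inactive means the rest, including hits failing retest or dose response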
FID counter = counter-screen for HCV NS3 helicase inhibitors: DNA intercalator displacement; DNA fluorescent intercalator displacement, fluorescence; inhibition, % at 7.9 µM; AID 1845; 290,000 tested, 0.17% active; in the data active means inhibition above about 37%;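 further: 0% = vehicle and 100% = reference compound; higher means more ethidium bromide displaced from hairpin DNA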
GPR7 antagonist = blocks human GPR7 receptor signaling; P48145; GPR7-expressing cells, fluorescence antagonist assay; inhibition, % at 4.4 µM; 290,000 tested, 1.1% active; AID 1861; in the data active means inhibition above about 16%, passing the limit was not always enough;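 further: cells stimulated with the agonist NPW; 0% = agonist with vehicle and 100% = vehicle without agonist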
Target sequence (P48145 whole entry, looked up): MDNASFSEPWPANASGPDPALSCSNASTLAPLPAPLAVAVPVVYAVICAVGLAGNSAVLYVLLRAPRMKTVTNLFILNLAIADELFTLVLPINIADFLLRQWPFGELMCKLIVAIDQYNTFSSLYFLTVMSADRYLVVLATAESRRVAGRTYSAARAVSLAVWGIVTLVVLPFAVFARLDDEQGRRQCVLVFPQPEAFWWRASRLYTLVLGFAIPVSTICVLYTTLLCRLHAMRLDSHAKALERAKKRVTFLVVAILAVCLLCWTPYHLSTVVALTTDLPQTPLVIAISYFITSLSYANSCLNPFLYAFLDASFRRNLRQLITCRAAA
HCV NS3 hel inh = HCV NS3 helicase inhibition. inhibition, % at 10.9 µM. 290,000 tested, 0.56% active. AID 1800. NS3 helicase DNA unwinding, Cy5 molecular beacon fluorescence;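 active means inhibition above the mean of all tested compounds plus 3 SD, set per campaign, cut at about 35% in these data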;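 further: 0% = DMSO wells and 100% = thioflavine S control wells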
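Compound dosing – single dose, 10.9 µM nominal final, DMSO 0.8% final · System – NS3 helicase fragment of HCV · Buffer or medium – MOPS pH 6.5, MgCl2, DTT, Tween20, BSA · Signal – Cy5 beacon fluorescence read at start and 1 h · Also added – annealed dual-labelled DNA beacon duplex, ATP-started · Schedule – 1 h at 25 °C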
HCV core dimer = HCV core protein dimerization inhibition. TR-FRET GST/Flag-core106 dimerization, 1536-well. inhibition, % at 5 µM. 300,000 tested, 0.33% active;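 active means inhibition above the mean of all tested compounds plus 3 SD, set per screening campaign, cut at about 45% in these data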
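Material: GST/Flag-tagged HCV core106 proteins. Incubation: 4 h, 22.5 °C incubation. Read-out basis: inhibition (%) from 671 over 617 nm ratio. Measured by: TR-FRET, excitation 340 nm, emission 617 and 671 nm.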
GPR7 antag conf = confirmation of human GPR7 antagonists. shares compounds with GPR7 antagonist. GPR7-expressing cells, calcium fluorescence antagonist mode. inhibition, % at 4.4 µM. 2,400 tested, 52% active; in the data active means inhibition above about 24%;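 further: stimulated with the GPR7 agonist NPW; 0% = agonist plus vehicle and 100% = vehicle alone without agonist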
MCHR1 antag = antagonizes human MCHR1, a GPR7 antagonist counter-screen; shares compounds with GPR7 antagonist; inhibition, % at 4.4 µM; MCHR1-expressing cells, fluorescence antagonist assay; AID 2148; 2,400 tested, 62% active; in the data active means inhibition above about 22%;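 further: 0% = vehicle with agonist and 100% = vehicle without agonist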
* marks the source's active call; other numbers are inactive results; nt = no result shown. Shown are actives, neighbours in structure and some others; about 1.9% of the full set was active somewhere.

SMILES	p-CIP stab down	FID counter	GPR7 antagonist	HCV NS3 hel inh	HCV core dimer	GPR7 antag conf	MCHR1 antag
CCn1c(O)c(/C=C/C=C/C=Nc2ccccc2)sc1=S	-15.1	-5.2	-0.7	14.2	28.3	nt	nt
CN(C)c1ccc(-c2nnn(CC(=O)NCc3ccc4c(c3)OCO4)n2)cc1	3.7	0.1	24.0*	-10.4	5.7	1.1	12.5
CCC(CNC(=O)c1c(C)nn(-c2ccccc2)c1Cl)c1ccccc1 (configuration not stated)	-0.7	-40.2	0.0	-5.0	11.0	nt	nt
CCCn1c(N)c(N(CCOC)C(=O)CSCC(=O)Nc2cccc(C)c2)c(=O)[nH]c1=O	nt	nt	nt	nt	-0.2	nt	nt
CCOC(=O)c1ccc(N2N=C(C)/C(=C/C=C/c3ccco3)C2=O)cc1	7.7	-5.7	-13.7	13.8	3.6	nt	nt
COc1ccc([N+](=O)[O-])cc1C(=O)NCCOc1ccc(Cl)cc1	-5.9	-9.3	48.4*	2.4	-0.9	41.8*	46.5*
O=C(CSc1nnnn1-c1ccccc1)Nc1ccc(N2CCOCC2)c(Cl)c1	-9.3	-5.4	-11.6	-1.3	7.2	nt	nt
O=C(O)c1cccc(N2C(=O)c3cc4cccc(Br)c4cc3C2=O)c1	4.9	-13.5	37.9*	14.4	-8.1	0.3	11.3
CCOC(=O)c1nn(-c2ccc(C)c(C)c2)c(=O)c(C#N)c1C	7.5	-13.7	-3.6	1.8	8.6	nt	nt
COc1cccc(CNS(=O)(=O)c2ccc(S(=O)(=O)NC3CC3)cc2)c1	-11.3	-5.8	0.3	4.2	4.9	nt	nt
Cc1ccc(NC(=O)CC2SC(=O)N(c3ccccc3)C2=O)cc1 (configuration not stated)	-10.6	-12.6	-5.7	33.1	-0.4	nt	nt
Cc1nn(-c2ccc(F)cc2)c(-n2cccc2)c1C(=O)N1CCN(C(=O)c2ccco2)CC1	0.0	-49.2	-8.3	-1.7	-11.5	nt	nt
C#Cc1cccc(C(=O)N2CCCC(Nc3cccc(F)c3)C2)c1 (configuration not stated)	-10.4	-18.9	-12.0	-8.4	-3.4	nt	nt
COc1ccc2c(c1OC)C(=O)N(c1ccc(C)cc1)C2	14.1	-14.0	23.4*	27.0	-3.4	9.0	2.0
CN1CCN(c2ccc(S(=O)(=O)N3CCCCC3)cc2NC(=O)Cc2ccc(Cl)cc2)CC1	-2.6	12.4	25.1*	-62.3	0.3	50.0*	53.5*
Cc1ccc2oc(-c3cccc(NC(=S)NC(=O)c4cccs4)c3)nc2c1	-9.7	-1.0	0.6	2.6	-1.4	nt	nt
O=C(Nc1ccccc1NC(=O)c1ccco1)c1ccco1	-4.6	0.7	-0.6	-8.1	1.1	nt	nt
Cn1ccnc1C1CCCCN1Cc1nc(-c2ccc(Cl)cc2)no1 (configuration not stated)	-7.4	7.6	26.1*	-9.1	1.3	34.1*	21.8*
CCCCN1C(=O)C(NC(C)=O)c2ccccc21 (configuration not stated)	2.5	-8.7	26.0*	2.3	-4.1	-14.9	19.8
Cc1ccc(C(=O)Cn2c(C(=O)OCCO)cc3ccccc32)cc1	9.4	-23.6	0.9	9.0	nt	nt	nt
CCn1cc(C(=O)N2CCN(c3ccc(OC)cc3)CC2)c2cc(OC)c(OC)cc2c1=O	4.2	-27.9	38.6*	2.8	2.1	-14.4	-8.1
CCC(=O)c1ccc(OCC(=O)NCCC2=CCCCC2)c(OC)c1	6.8	-37.0	24.0*	-5.5	-6.3	3.9	3.7
COc1ccc(NC(=O)Nc2nnc(Cc3ccc(F)cc3)s2)cc1	-13.5	-13.2	-14.6	3.5	nt	nt	nt
Cc1cc2oc(=O)cc(CNc3ccccc3F)c2cc1O	-9.3	0.2	38.0*	-4.2	-10.4	44.1*	68.1*
CCOC(=O)C1=C(COC(=O)c2ccccc2[N+](=O)[O-])NC(=O)NC1C (configuration not stated)	nt	nt	nt	nt	-1.8	nt	nt
SMILES	p-CIP stab down	FID counter	GPR7 antagonist	HCV NS3 hel inh	HCV core dimer	GPR7 antag conf	MCHR1 antag
CCOc1ccc(NC(=O)/C(C#N)=C/c2cn(CC(=O)O)c3ccccc23)cc1	-8.1	-27.6	-13.0	33.6	nt	nt	nt
CN(C(=O)COc1cc(=O)n(C)c2ccccc12)c1ccc(Cl)cc1	-6.2	-10.2	17.5	10.2	-3.2	nt	nt
CSc1ccc(-c2nc3cnccn3c2Nc2ccc3c(c2)OCO3)cc1	-6.5	-14.1	26.9*	-9.0	-1.2	14.8	2.3
CN(C)NC1=CC(=[N+]2CCCC2)CC(C)(C)C1	-5.4	-3.7	-1.8	0.1	1.2	nt	nt
CN(CC(=O)Nc1cccc(F)c1)C(=O)CSc1ccccc1	nt	nt	nt	nt	8.6	nt	nt
CC(=O)N1c2ccc(S(=O)(=O)N3CCC(C(=O)Nc4cccc(Cl)c4)CC3)cc2CC1C (configuration not stated)	-11.4	-44.3	31.2*	-15.5	5.9	20.9	47.1*
C=CCn1c(O)c(C2=c3ccccc3=NC2=O)c2ccccc21	8.5	8.2	38.2*	10.5	0.5	46.4*	86.3*
COC(=O)c1sc(NC(=O)c2c(C)noc2C)nc1C	3.0	-5.5	-7.5	11.2	-5.4	nt	nt
N#CC(c1ccc(Cl)cc1)c1ccc2c(C(F)(F)F)cc(C(F)(F)F)nc2n1 (configuration not stated)	-5.5	2.8	33.2*	-4.9	20.9	58.5*	50.5*
CCCc1nc2sc3ccccc3c(=O)c2c(=O)n1Cc1ccc(OC)cc1	-6.1	-5.6	-8.9	-8.3	16.4	nt	nt
COc1ccccc1C(=O)NCC(c1cccs1)N1CCc2ccccc21 (configuration not stated)	nt	nt	nt	nt	4.4	nt	nt
CC1CCCC(NC(=O)C2c3ccccc3C(=O)N2Cc2cccs2)C1C (configuration not stated)	-8.6	-27.6	39.7*	2.8	-6.4	27.8*	24.1*
c1ccc(-c2c[n+]3c(n2-c2ccccc2)CCC3)cc1	-17.5	3.5	0.4	-2.3	0.3	nt	nt
CCOC(=O)c1cnc(-n2nc(C)cc2C)nc1NC1CCCCC1	-13.0	-21.7	27.9*	-5.1	18.3	77.1*	73.2*
CC1Sc2ccc(S(=O)(=O)N3CCC(C(=O)Nc4ccc(Cl)cc4)CC3)cc2NC1=O (configuration not stated)	-10.7	-35.1	60.7*	-10.2	11.3	68.1*	70.0*
Cc1ccc(S(=O)(=O)N2CCN(C(=O)c3ccco3)CC2)cc1	0.7	-8.2	-16.4	8.2	4.7	nt	nt
Nc1c(-c2ccc(Cl)cc2)cnc2c(-c3ccccc3)cnn12	1.4	0.1	-23.8	-3.8	-7.0	nt	nt
CN1CCN(c2oc(COc3ccc(-c4ccccc4)cc3)nc2C#N)CC1	-6.5	19.6	26.8*	-85.2	0.1	13.1	40.7*
COc1cc(C(=O)N/N=C/c2coc3ccc(Cl)cc3c2=O)ccc1O	12.0	2.4	31.0*	31.2	0.1	-6.9	-0.7
CC(C)(C)NC(=O)c1oc2ccccc2c1COc1ccccc1	-8.8	-16.2	26.4*	-0.1	-4.1	20.8	34.6*

Screening results deposited in PubChem by several laboratories.
